Results taken from ChEMBL document CHEMBL5344463, “Design, Synthesis, and Antifungal Activity of 3-Substituted-2(5H)-Oxaboroles” (ACS Med Chem Lett, 2024).
≈ marks a conversion by molar mass, not a printed value. Calls of active or inactive are those of the source. No cut-off for these calls is given here.

How the values were obtained:
Saccharomyces cerevisiae [1] = test: Antimicrobial activity against Saccharomyces cerevisiae assessed as growth inhibition at 50 ug/ml in liquid medium by liquid MIC assay; assay type: functional, organism-based; conditions: dose 50.0 µg/ml
Summary of the method: (§1)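 Single-concentration liquid-medium growth screen of non-spore-forming microbes, run at 50 and 12.5 μg/mL. Growth is read by absorbance.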

H9c2 = test: Cytotoxicity against rat H9c2 cells assessed as cell viability at 100 uM incubated for 24 hrs by CCk8 dye assay; assay type: toxicity, cell-based; conditions: h9c2, 24 h
Summary of the method: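 Rat myoblast H9c2 cells are exposed to 100 μM compound for 24 h. Viability is normalized to PBS no-treatment control. Values are mean ± SEM, n = 3.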

Candida albicans [2] = test: Antifungal activity against Candida albicans assessed as growth inhibition at 50 ug/ml in liquid medium by liquid MIC assay; assay type: functional, organism-based; conditions: dose 50.0 µg/ml; summary of the method: as §1
Erythrocyte = test: Hemolytic activity in sheep erythrocytes assessed as cell lysis at 50 to 100 uM measured after 1 hr; assay type: toxicity, cell-based, Ovis aries; conditions: dose 50-100 µM
Summary of the method: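 Erythrocytes are exposed to compound at 50 and 100 μM for 1 h. Lysis is normalized to a Triton X-100 positive control. Values are mean ± SEM, n = 3.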

Bacillus cereus = test: Antibacterial activity against Bacillus cereus assessed as growth inhibition incubated for 48 hrs in solid agar medium by solid MIC assay; assay type: functional
Penicillium chrysogenum = test: Antifungal activity against Penicillium chrysogenum assessed as growth inhibition incubated for 48 hrs in solid agar medium by solid MIC assay; assay type: functional
Summary of the method: (§2)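 Dose-dependent solid-agar MIC assay for spore-forming fungi (liquid media unusable because mycelia clump and block absorbance). Compound tested at […] in agar. Fungal growth scored visually as white mycelia on the plates. MIC is taken from biological replicates.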

Saccharomyces cerevisiae [3] = test: Antimicrobial activity against Saccharomyces cerevisiae assessed as growth inhibition incubated for 48 hrs in solid agar medium by solid MIC assay; assay type: functional
Pseudomonas aeruginosa = test: Antibacterial activity against Pseudomonas aeruginosa deltaMexAB-OprM assessed as growth inhibition incubated for 48 hrs in solid agar medium by solid MIC assay; assay type: functional
Staphylococcus aureus [4] = test: Antibacterial activity against methicillin-resistant Staphylococcus aureus assessed as growth inhibition incubated for 48 hrs in solid agar medium by solid MIC assay; assay type: functional
Candida albicans [5] = test: Antifungal activity against Candida albicans assessed as growth inhibition incubated for 48 hrs in solid agar medium by solid MIC assay; assay type: functional
Aspergillus flavus = test: Antifungal activity against Aspergillus flavus assessed as growth inhibition incubated for 48 hrs in solid agar medium by solid MIC assay; assay type: functional; summary of the method: as §2
[6] = tested on: Trichophyton mentagrophytes; test: Antifungal activity against Trichophyton mentagrophytes assessed as growth inhibition incubated for 48 hrs in solid agar medium by solid MIC assay; assay type: functional; summary of the method: as §2
Escherichia coli = test: Antibacterial activity against Escherichia coli ATCC 25922 assessed as growth inhibition incubated for 48 hrs in liquid medium by microbroth dilution assay; conditions: ATCC 25922, 48 h
Staphylococcus aureus [7] = test: Antibacterial activity against methicillin-resistant Staphylococcus aureus assessed as growth inhibition at 50 ug/ml in liquid medium by liquid MIC assay; assay type: functional, organism-based; conditions: dose 50.0 µg/ml
Summary of the method: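 Single-point growth-inhibition screen in liquid medium against nonspore-forming organisms. Compound tested at 50 and 12.5 μg/mL, growth read by absorbance, and reported at the 50 μg/mL level.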

OB1OCC=C1c1ccc(OC(F)(F)F)cc1
Activity (Saccharomyces cerevisiae [1]): Active | Activity (H9c2): Non-Toxic | Activity (Candida albicans [2]): Active | Activity (Erythrocyte): Non-Toxic

OB1OCC=C1C1=CCCCC1
Activity (Saccharomyces cerevisiae [1]): Active

OB1OCC=C1c1cccc(Cl)c1
Activity (Saccharomyces cerevisiae [1]): Active | Activity (H9c2): Non-Toxic | Activity (Erythrocyte): Non-Toxic

OB1OCC=C1c1ccccc1F
Activity (Saccharomyces cerevisiae [1]): Active | Activity (H9c2): Non-Toxic | Activity (Erythrocyte): Non-Toxic

CCCc1ccc(C2=CCOB2O)cc1
Activity (Saccharomyces cerevisiae [1]): Active | Activity (H9c2): Non-Toxic | Activity (Erythrocyte): Non-Toxic

OB1OCC=C1c1cccc(F)c1
Activity (Saccharomyces cerevisiae [1]): Active | Activity (H9c2): Non-Toxic | Activity (Erythrocyte): Non-Toxic

NYSTATIN
MIC (Bacillus cereus): > 50 µg/mL | MIC (Penicillium chrysogenum): 1.56 µg/mL | MIC (Saccharomyces cerevisiae [3]): 1.56 µg/mL | MIC (Pseudomonas aeruginosa): > 50 µg/mL | MIC (Staphylococcus aureus [4]): > 50 µg/mL | MIC (Candida albicans [5]): 0.78 µg/mL | MIC (Aspergillus flavus): 2.6 µg/mL | MIC [6]: 3.13 µg/mL

OB1OCc2cc(F)ccc21 [TAVABOROLE]
MIC (Staphylococcus aureus [4]): > 50 µg/mL | Activity (H9c2): Non-Toxic | Activity (Erythrocyte): Non-Toxic

OB1OCC=C1c1ccc2ccccc2c1
Activity (H9c2): Non-Toxic | Activity (Erythrocyte): Non-Toxic

OB1OCC=C1c1cccc(Br)c1
Activity (Saccharomyces cerevisiae [1]): Active | Activity (H9c2): Non-Toxic | Activity (Candida albicans [2]): Active | Activity (Erythrocyte): Non-Toxic

Cc1ccc(C2=CCOB2O)cc1
Activity (Saccharomyces cerevisiae [1]): Active | MIC (Escherichia coli): 42 µg/mL (≈ 241 µM) | Activity (H9c2): Non-Toxic | Activity (Erythrocyte): Non-Toxic

OB1OCC=C1c1ccccc1Cl
Activity (Saccharomyces cerevisiae [1]): Active

OB1OCC=C1c1ccc2occc2c1
Activity (Saccharomyces cerevisiae [1]): Active | Activity (H9c2): Non-Toxic | Activity (Candida albicans [2]): Active | Activity (Erythrocyte): Non-Toxic

Cc1cccc(C2=CCOB2O)c1
Activity (Saccharomyces cerevisiae [1]): Active | Activity (H9c2): Non-Toxic | Activity (Erythrocyte): Non-Toxic

OB1OCC=C1c1cccc(I)c1
Activity (Saccharomyces cerevisiae [1]): Active | Activity (Staphylococcus aureus [7]): inactive | Activity (H9c2): Non-Toxic | Activity (Candida albicans [2]): Active | Activity (Erythrocyte): Non-Toxic

OB1OCC=C1c1ccc(Br)cc1
Activity (Saccharomyces cerevisiae [1]): Active | Activity (H9c2): Non-Toxic | Activity (Candida albicans [2]): Active | Activity (Erythrocyte): Non-Toxic

OB1OCC=C1c1ccccc1
Activity (Saccharomyces cerevisiae [1]): Active

CC(C)(C)c1ccc(C2=CCOB2O)cc1
Activity (H9c2): Non-Toxic | Activity (Erythrocyte): Non-Toxic

Cc1cc(F)cc(C2=CCOB2O)c1
Activity (Saccharomyces cerevisiae [1]): Active | MIC (Escherichia coli): > 50 µg/mL | Activity (H9c2): Non-Toxic | Activity (Erythrocyte): Non-Toxic

OB1OCC=C1c1ccc(F)cc1
MIC (Escherichia coli): 42 µg/mL (≈ 236 µM) | Activity (H9c2): Non-Toxic | Activity (Candida albicans [2]): Active | Activity (Erythrocyte): Non-Toxic

OB1OCC=C1c1cccs1
Activity (Saccharomyces cerevisiae [1]): Active | MIC (Escherichia coli): 42 µg/mL (≈ 253 µM)

OB1OCC=C1c1ccc(Cl)cc1
Activity (Saccharomyces cerevisiae [1]): Active | Activity (H9c2): Non-Toxic | Activity (Candida albicans [2]): Active | Activity (Erythrocyte): Non-Toxic

COc1cccc(C2=CCOB2O)c1
Activity (Saccharomyces cerevisiae [1]): Active
